Test results reported in ChEMBL document CHEMBL1148787, “Novel substituted (pyridin-3-yl)phenyloxazolidinones: antibacterial agents with reduced activity against monoamine oxidase A and increased solubility” (J Med Chem, 2007).
≈ marks a conversion by molar mass, not a printed value.

Key:
Staphylococcus aureus = experiment: Antibacterial activity against methicillin-susceptible Staphylococcus aureus AP601055; assay type: functional
Outline: (§1)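 CLSI broth microdilution, 64 to 0.06 µg/mL, 2% DMSO final. Media: S. aureus, Mueller Hinton broth; H. influenzae, MHB plus 0.5% yeast extract, 15 µg/mL hematin, 1.5 µg/mL NAD; S. pneumoniae, MHB plus 0.65% lysed horse blood. 35 °C, aerobic (S. aureus) or 5% CO2.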

Streptococcus pneumoniae [1] = experiment: Antibacterial activity against penicillin-susceptible Streptococcus pneumoniae AP671401; assay type: functional; outline: as §1
Streptococcus pneumoniae [2] = experiment: Antibacterial activity against linezolid-resistant Streptococcus pneumoniae; assay type: functional
Outline: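 Broth microdilution per CLSI guidelines. Compounds were dissolved in 100% DMSO and diluted to 2% DMSO (v/v), 64 to 0.06 µg/mL, in 2.2% (w/v) Mueller Hinton broth with 0.65% (v/v) lysed horse blood. Plates were incubated at 35 °C in 5% CO2 and read at 620 nm.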

Haemophilus influenzae = experiment: Antibacterial activity against Haemophilus influenzae ATCC 51907; assay type: functional; outline: as §1
[3] = Solubility by nephelometric analysis; assay type: physicochemical
Outline: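 Nephelometry after diluting compounds into the MAO-A assay mixture (100 mM potassium phosphate, pH 7.4).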

[4] = molecular target: T1, Amine oxidase [flavin-containing] A (Homo sapiens, UniProt P21397); experiment: Inhibition of human liver MAOA expressed in yeast
T1 sequence (P21397 whole entry): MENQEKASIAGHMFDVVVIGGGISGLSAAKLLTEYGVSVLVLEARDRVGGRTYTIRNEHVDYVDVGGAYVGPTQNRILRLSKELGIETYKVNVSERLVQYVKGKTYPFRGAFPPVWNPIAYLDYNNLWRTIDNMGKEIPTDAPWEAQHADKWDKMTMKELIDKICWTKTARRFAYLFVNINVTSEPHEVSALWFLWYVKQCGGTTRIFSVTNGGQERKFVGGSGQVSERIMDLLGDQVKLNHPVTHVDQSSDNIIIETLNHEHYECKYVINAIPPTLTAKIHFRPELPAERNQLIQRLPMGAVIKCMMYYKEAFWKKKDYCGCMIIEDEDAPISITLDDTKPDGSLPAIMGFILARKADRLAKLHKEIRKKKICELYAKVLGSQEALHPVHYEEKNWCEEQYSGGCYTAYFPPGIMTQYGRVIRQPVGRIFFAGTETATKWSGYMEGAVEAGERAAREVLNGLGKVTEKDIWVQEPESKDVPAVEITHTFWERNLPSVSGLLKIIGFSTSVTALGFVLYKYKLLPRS

[5] = Half life in Wistar rat at 10 mg/kg, iv; assay type: ADME, organism-based; set-up: dose 10 mg/kg, route intravenous; conditions: in vivo
Outline: (§2)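 Groups of three Wistar Han rats; bolus injection via cannulated jugular vein at 2 or 10 mg/kg. Serial 200 µL whole-blood samples at time intervals; plasma levels by LC-MS/MS; parameters by noncompartmental analysis.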

[6] = Clearance in Wistar rat at 10 mg/kg, iv; assay type: ADME, organism-based; set-up: dose 10 mg/kg, route intravenous; conditions: in vivo; outline: as §2
[7] = Volume of distribution in Wistar rat at 10 mg/kg, iv; assay type: ADME, organism-based; set-up: dose 10 mg/kg, route intravenous; conditions: in vivo, read-out: Vdss; outline: as §2
[8] = AUC in Wistar rat at 10 mg/kg, iv; assay type: ADME, organism-based; set-up: dose 10 mg/kg, route intravenous; conditions: plasma; outline: as §2
[9] = Oral bioavailability in Wistar rat at 10 mg/kg, po; assay type: ADME, organism-based; conditions: in vivo
Outline: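 Wistar Han rats, groups of three; 10 mg/kg given by oral gavage, compared against iv dosing. Serial whole-blood sampling, plasma drug by LC-MS/MS, noncompartmental pharmacokinetic analysis.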

| Compound | MIC (Staphylococcus aureus) [µg/mL] | MIC (Streptococcus pneumoniae [1]) [µg/mL] | MIC (Streptococcus pneumoniae [2]) [µg/mL] | MIC (Haemophilus influenzae) [µg/mL] | solubility kinetic [3] [µM] | Ki [4] [µM] | half-life [5] [h] | clearance [6] [mL/min/kg] | Vd [7] [L/kg] | AUC [8] [ng·h/mL] | bioavailability [9] [%] |
| --- | --- | --- | --- | --- | --- | --- | --- | --- | --- | --- | --- |
| CN1CCN(CCCC(O)c2ccc(-c3ccc(N4C[C@H](Cn5ccnn5)OC4=O)cc3F)cn2)CC1 (stereo not given in full) | 2 (≈ 3.92 µM) | 0.25 (≈ 0.491 µM) | 1 (≈ 1.96 µM) | 8 (≈ 15.7 µM) | > 400 | 41 |  |  |  |  |  |
| C[C@@H](O)c1ccc(-c2ccc(N3C[C@H](Cn4ccnn4)OC3=O)cc2F)cn1 | 0.25 (≈ 0.652 µM) | < 0.06 | 1 (≈ 2.61 µM) | 2 (≈ 5.22 µM) | > 400 | 4.3 |  |  |  |  |  |
| O=C(Cn1ccnc1)c1ccc(-c2ccc(N3C[C@H](Cn4ccnn4)OC3=O)cc2F)cn1 | 0.25 (≈ 0.559 µM) |  | 0.5 (≈ 1.12 µM) | 2 (≈ 4.47 µM) | 12.5 (≈ 5.59 µg/mL) | > 12 |  |  |  |  |  |
| CC(C)(O)c1ccc(-c2ccc(N3C[C@H](Cn4ccnn4)OC3=O)cc2F)cn1 | 1 (≈ 2.52 µM) | 0.25 (≈ 0.629 µM) | 2 (≈ 5.03 µM) | 8 (≈ 20.1 µM) | 200 (≈ 79.5 µg/mL) | 6 |  |  |  |  |  |
| O=C1O[C@@H](Cn2ccnn2)CN1c1ccc(-c2ccc(C(O)C3CNC3)nc2)c(F)c1 (stereo not given in full) | 64 (≈ 151 µM) | 16 (≈ 37.7 µM) | > 64 | 64 (≈ 151 µM) | > 400 | 58 |  |  |  |  |  |
| CC(C)NCC(O)c1ccc(-c2ccc(N3C[C@H](Cn4ccnn4)OC3=O)cc2F)cn1 (stereo not given in full) | 4 (≈ 9.08 µM) | 0.5 (≈ 1.14 µM) | 2 (≈ 4.54 µM) | 4 (≈ 9.08 µM) | > 400 | > 178 |  |  |  |  |  |
| O=C1O[C@@H](Cn2ccnn2)CN1c1ccc(-c2ccc(C(O)C3CCNCC3)nc2)c(F)c1 (stereo not given in full) | 64 (≈ 141 µM) | 4 (≈ 8.84 µM) | 32 (≈ 70.7 µM) | 64 (≈ 141 µM) | > 400 | 136 |  |  |  |  |  |
| C[C@H](O)c1ccc(-c2ccc(N3C[C@H](Cn4ccnn4)OC3=O)cc2F)cn1 | 0.5 (≈ 1.3 µM) | < 0.06 | 1 (≈ 2.61 µM) | 2 (≈ 5.22 µM) | > 400 | 5.9 | 1 | 25 | 1.3 | 6700 | 100 |
| CO[C@@H](C)c1ccc(-c2ccc(N3C[C@H](Cn4ccnn4)OC3=O)cc2F)cn1 | 1 (≈ 2.52 µM) | 0.25 (≈ 0.629 µM) | 4 (≈ 10.1 µM) | 16 (≈ 40.3 µM) | > 400 | 2.5 |  |  |  |  |  |
| CC(C)C(O)c1ccc(-c2ccc(N3C[C@H](Cn4ccnn4)OC3=O)cc2F)cn1 (stereo not given in full) | 0.5 (≈ 1.22 µM) | 0.25 (≈ 0.608 µM) | 2 (≈ 4.86 µM) | 16 (≈ 38.9 µM) | > 400 | 11.3 |  |  |  |  |  |
| O=C(c1ccc(-c2ccc(N3C[C@H](Cn4ccnn4)OC3=O)cc2F)cn1)C1CCNCC1 | 0.5 (≈ 1.11 µM) | 0.13 (≈ 0.289 µM) | 0.5 (≈ 1.11 µM) | 4 (≈ 8.88 µM) | 100 (≈ 45 µg/mL) | > 44 | 2.4 | 38 | 3.8 | 4000 |  |
| CN(C)CC(O)c1ccc(-c2ccc(N3C[C@H](Cn4ccnn4)OC3=O)cc2F)cn1 (stereo not given in full) | 4 (≈ 9.38 µM) | 0.25 (≈ 0.586 µM) | 2 (≈ 4.69 µM) | 4 (≈ 9.38 µM) | > 400 | > 178 |  |  |  |  |  |
